# Assay results gathered from unrelated publications.
# WDR5: WD repeat-containing protein 5 (WDR5, Homo sapiens, UniProt P61964)
# HRH3: Histamine H3 receptor (HRH3, Homo sapiens, UniProt Q9Y5N1)
# CYP1B1: Cytochrome P450 1B1 (CYP1B1, Homo sapiens, UniProt Q16678)
# DRD5: D(1B) dopamine receptor (DRD5, Homo sapiens, UniProt P21918)
# PDEB1: Class 1 phosphodiesterase PDEB1 (PDEB1, Trypanosoma brucei, UniProt Q8WQX9)
# SLC10A2: Ileal sodium/bile acid cotransporter (SLC10A2, Homo sapiens, UniProt Q12908)
# Hypoxanthine-guanine-xanthine phosphoribosyltransferase: Hypoxanthine-guanine-xanthine phosphoribosyltransferase (Plasmodium falciparum, UniProt P20035)
SMILES,target,assay,setting,Ki [µM]
Cc1nc(F)ccc1-c1cc(Cn2ccn(C)c2=N)cc(C(=O)NCc2ccc(Cl)c(Cl)c2)c1,WDR5,"ligand displacement, FP",,< 1e-06
O=C1CCCc2cc(OCc3ccc(OCCCN4CCCCC4)cc3)ccc21,HRH3,"ligand displacement, radioligand",cell membranes,0.019
CN(C(=O)[C@@H]1Cc2ccccc2CN1C(=O)c1ccc(Cl)s1)c1ccc(N2CCCCC2=O)cc1,"Coagulation factor X (F10, Homo sapiens, UniProt P00742)","enzyme activity, inhibitor, absorbance",,28
COc1cc(CNC(=O)c2cccc(CNC3=NCCN3)c2F)cc(OC)c1,WDR5,"ligand displacement, TR-FRET",,> 0.033
COc1cc(O)c(CC=C(C)C)c(O)c1C(=O)/C=C/c1ccc(O)cc1,CYP1B1,"enzyme activity, inhibitor, fluorescence","15 min, pH 7.4",0.17
CCCCN1CCC(COC(=O)c2ccc(N)c(OCF)c2)CC1,DRD5,"cell-free assay, radioligand",,> 10
C#Cc1ccccc1-c1cc(=O)c2ccccc2o1,CYP1B1,"enzyme activity, inhibitor, fluorescence","6 min, pH 7.6",0.61
COc1ccc(C2=NN(C(C)C)C(=O)C3CC=CCC23)cc1-c1ccc(C(=O)N2CCC[C@@H]2C(N)=O)cc1 (mixture of isomers),PDEB1,"enzyme activity, inhibitor",,0.631
O=C(NCc1cc(Cl)cc(Cl)c1)c1cccc(Cn2ccnc2)c1,WDR5,"ligand displacement, FP",,0.681
CCCc1ccc(OCCCCCN2CCCCCC2)cc1,HRH3,"ligand displacement, radioligand",cell membranes,0.0563
CN1CCN(CCCOc2ccc(Nc3nccc(N4CCN(C)CC4)n3)cc2)CC1,HRH3,"ligand displacement, radioligand",cell membranes,0.646
CCCc1ccc(OCCCCCN2CCCCC2)cc1,HRH3,"ligand displacement, radioligand",cell membranes,0.048
NS(=O)(=O)c1cc2c(cc1Cl)NC(C(Cl)Cl)NS2(=O)=O (centres unmarked),SLC10A2,"transporter uptake, inhibitor",,377
CCOc1c(O)cc(Br)c2c1CN1CCc3cc(OCC(F)F)c(O)cc3[C@@H]1C2,DRD5,"cell-free assay, radioligand",,0.082
NS(=O)(=O)NC[C@@H](CO)NCc1c[nH]c2c(O)nc(O)nc12,Hypoxanthine-guanine-xanthine phosphoribosyltransferase,"enzyme activity, inhibitor",pH 7.4,> 20
C[C@H]1[C@H](NC(=O)/C(=N\OC(C)(C)C(=O)O)c2csc(N)n2)C(=O)N1S(=O)(=O)O,SLC10A2,"transporter uptake, inhibitor",,1850
Cc1nc(F)ccc1-c1cc(C(=O)NCc2ccc(Cl)c(Cl)c2)ccc1Cn1ccn(C)c1=N,WDR5,"ligand displacement, FP",,> 5
O=C1c2ccccc2CCCN1CCCCN1CCN(c2ccccn2)CC1,DRD5,"ligand displacement, radioligand",,> 10
NS(=O)(=O)NC[C@@H](CO)NCc1c[nH]c2c(O)ncnc12,Hypoxanthine-guanine-xanthine phosphoribosyltransferase,"enzyme activity, inhibitor",pH 7.4,> 20
CCCCNc1cc(C(=O)O)cc(S(N)(=O)=O)c1Oc1ccccc1,SLC10A2,"transporter uptake, inhibitor",,225
C#Cc1ccc2c(=O)cc(-c3ccccc3)oc2c1,CYP1B1,"enzyme activity, inhibitor, fluorescence","6 min, pH 7.6",0.42
CN1CCN(CC/C=C2/c3ccccc3Sc3ccc(S(=O)(=O)N(C)C)cc32)CC1,SLC10A2,"transporter uptake, inhibitor",,808
CCc1ccc(OCCCCCCN2CCCC(C)C2)cc1 (centres unmarked),HRH3,"ligand displacement, radioligand",cell membranes,0.0741
O=c1c(O)c(NCC[C@@H](CO)NCc2c[nH]c3c(O)ncnc23)c1=O,Hypoxanthine-guanine-xanthine phosphoribosyltransferase,"enzyme activity, inhibitor",pH 7.4,> 20
COC(=O)C1=C(C)NC(C)=C(C(=O)OC(C)C)C1c1cccc2nonc12 (centres unmarked),SLC10A2,"transporter uptake, inhibitor",,19.4
CCOC(=O)[C@](CC)(CCCS(=O)(=O)CCOCCOCCNC(=O)OC(C)(C)C)NC(=O)c1ccc(C2CC2)c(Cc2ccc(F)cc2)n1,"Cannabinoid receptor 2 (CNR2, Homo sapiens, UniProt P34972)","ligand displacement, radioligand",cell membranes,0.045
CCOC(=O)C1=C(COCCN)NC(C)=C(C(=O)OC)C1c1ccccc1Cl (centres unmarked),SLC10A2,"transporter uptake, inhibitor",,< 100
O=C1c2ccccc2CCN1CCCCN1CCN(c2ccccn2)CC1,DRD5,"ligand displacement, radioligand",,9.36
C#Cc1ccc(-c2cc(=O)c3ccccc3o2)cc1,CYP1B1,"enzyme activity, inhibitor, fluorescence","6 min, pH 7.6",0.13
CN(C)c1ccc(/C=C2\CCc3cc(OCc4ccc(OCCCN5CCCCC5)cc4)ccc3C2=O)cc1,HRH3,"ligand displacement, radioligand",cell membranes,0.041
COc1ccc(C2=NN(C3CCCCCC3)C(=O)C3CC=CCC23)cc1-c1ccc(C(=O)N2CC[C@@H](O)C2)cc1 (mixture of isomers),PDEB1,"enzyme activity, inhibitor",,0.251
CC(=O)S[C@@H]1CC2=CC(=O)CC[C@]2(C)[C@H]2CC[C@@]3(C)[C@@H](CC[C@@]34CCC(=O)O4)[C@H]12,SLC10A2,"transporter uptake, inhibitor",,110
O=C1CN(CC[C@@H](CO)NCc2c[nH]c3c(O)ncnc23)S(=O)(=O)N1,Hypoxanthine-guanine-xanthine phosphoribosyltransferase,"enzyme activity, inhibitor",pH 7.4,> 20
O=C1CCCc2ccc(OCc3ccc(OCCCN4CCCCC4)cc3)cc21,HRH3,"ligand displacement, radioligand",cell membranes,0.017
C#Cc1cccc(-c2cc(=O)c3ccccc3o2)c1,CYP1B1,"enzyme activity, inhibitor, fluorescence","6 min, pH 7.6",0.16
COc1ccc([C@@H]2Sc3ccccc3N(CCN(C)C)C(=O)[C@@H]2OC(C)=O)cc1,SLC10A2,"transporter uptake, inhibitor",,211
CN(C)c1ccc(/C=C/C=C2\CCc3cc(OCCCN4CCCCC4)ccc3C2=O)cc1,HRH3,"ligand displacement, radioligand",cell membranes,0.094
O=C1N[C@@H]([C@@H](CO)NCc2c[nH]c3c(O)ncnc23)CO1,Hypoxanthine-guanine-xanthine phosphoribosyltransferase,"enzyme activity, inhibitor",pH 7.4,> 20
